In the library only some 2.5% were active in any assay of this set; here they are far more common.
PRMT1 inh: blocks human protein arginine methyltransferase 1 | recombinant PRMT1, activity-based probe fluorescence polarization | inhibition, % at 2.79 µM | 1.3% of 370,000 active | AID 652257;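 active = inhibition above about 21% made by adding two undisclosed values, limit read from the data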
Target sequence (Q99873 whole entry, looked up): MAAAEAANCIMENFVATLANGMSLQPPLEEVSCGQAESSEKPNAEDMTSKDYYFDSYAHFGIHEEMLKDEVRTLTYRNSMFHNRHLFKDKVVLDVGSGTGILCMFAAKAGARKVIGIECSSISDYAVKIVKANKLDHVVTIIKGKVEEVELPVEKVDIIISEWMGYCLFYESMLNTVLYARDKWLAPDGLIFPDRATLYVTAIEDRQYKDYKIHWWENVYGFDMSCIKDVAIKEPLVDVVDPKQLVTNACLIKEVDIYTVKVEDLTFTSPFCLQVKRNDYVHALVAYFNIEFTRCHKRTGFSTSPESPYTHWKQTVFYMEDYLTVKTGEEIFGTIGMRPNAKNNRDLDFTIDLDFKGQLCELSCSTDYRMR
E coli Lon inh: inhibitors of E. coli Lon protease. P0A9M0. purified E. coli Lon protease, fluorescence polarization. inhibition, % at 7.94 µM. 0.42% of 360,000 active. AID 602123; in the data active = inhibition above about 13%, passing the limit was not always enough;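 also: 0% = enzyme with probe and DMSO and 100% = no enzyme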
PAD4 FP inh: blocks human protein arginine deiminase 4; AID 485272; recombinant PAD4, RCA probe fluorescence polarization; Q9UM07; inhibition, % at 6.36 µM; 0.41% of 330,000 active;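 active = percent inhibition above a cutoff equal to the mean of all tested compounds plus 3 SD, cut at about 15% in these data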;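 also: 0% = PAD4 with RCA probe and DMSO and 100% = probe without PAD4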
TDP2 absorb: TDP2 (human) inhibition, absorbance primary screen; O95551; 0.34% of 370,000 active; recombinant TDP2, T5PNP hydrolysis, p-nitrophenol absorbance 415 nm; inhibition, % at 12.8 µM;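 active = inhibition above the mean of all tested compounds plus 3 SD, set per campaign, cut at about 25% in these data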;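 also: 0% = DMSO with enzyme and 100% = buffer with substrate but no TDP2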
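System: recombinant human TDP2 / Amount: 120 nM TDP2 per well / Also added: 5 mM T5PNP chromogenic substrate / Doses: 12.8 µM single point, 1% DMSO / Incubation: 2 h at 37 °C / Detection: p-Nitrophenol epi absorbance / Evaluation: % inhibition relative to enzyme-containing and enzyme-free wells / Repeats: singlicate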
GSTO1 counter: counter-screen for RBBP9 inhibitors: inhibitors of human GSTO1; P78417; recombinant GSTO1, activity-based probe fluorescence polarization; inhibition, % at 5.96 µM; 1.1% of 300,000 active; AID 1974;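 active = inhibition above the campaign mean inhibition plus 3 SD, cut at about 35% in these data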;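 also: 0% = GSTO1-1 with DMSO and 100% = wells lacking GSTO1-1 enzyme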
Target sequence (P78417 whole entry, looked up): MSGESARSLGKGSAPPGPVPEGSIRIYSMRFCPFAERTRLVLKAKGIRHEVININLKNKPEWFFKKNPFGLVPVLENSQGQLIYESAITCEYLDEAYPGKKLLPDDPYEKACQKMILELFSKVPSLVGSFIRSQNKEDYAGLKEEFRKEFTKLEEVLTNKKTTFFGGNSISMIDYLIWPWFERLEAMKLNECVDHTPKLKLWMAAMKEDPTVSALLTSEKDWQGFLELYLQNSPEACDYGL
PRMT1 inh conf: PRMT1 (human) inhibition, FP confirmation; shares compounds with PRMT1 inh; recombinant His-PRMT1, activity-based probe fluorescence polarization; inhibition, % at 2.79 µM; 42% of 3,300 active; AID 687036;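 active = mean inhibition across replicates above the hit cutoff derived for the earlier primary screen, cut at about 22% in these data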
Starred values were filed as active, the others as inactive; x = not tested or not shown.

SMILES | PRMT1 inh | E coli Lon inh | PAD4 FP inh | TDP2 absorb | GSTO1 counter | PRMT1 inh conf
O=C(CS(=O)(=O)c1ccccc1)N1CCc2ccccc21 | 4.2 | -4.3 | -0.1 | -6.0 | -1.5 | x
CC1=CC(C)(C)NC(=S)N1c1cccc2cc(S(=O)(=O)O)ccc12 | 38.6* | -5.1 | 12.1 | -4.1 | 25.5 | 44.8*
Cc1ccccc1S(=O)(=O)N1CCCc2nc(-c3ccccc3)ccc21 | -3.6 | x | x | 5.4 | x | x
Nc1[nH]c(C(=O)c2ccccc2)c(-c2ccc3ccccc3c2)c1C(=O)NCCc1ccc(Cl)cc1 | 19.0 | x | x | -10.5 | x | x
O=C1N2CCCc3cccc(c32)C12Nc1ccccc1S2 (centres undefined) | 39.7* | 0.5 | x | -0.4 | x | 22.9*
CC(C)NC(=O)N[C@H]1C[C@@H]2O[C@H](CO)CC[C@@H]2O[C@@H]1CCc1ccc(-c2ccc(F)cc2)cc1 | 0.1 | x | x | 5.5 | x | x
CCCOc1ccc(NC(=O)CC2C(=O)OCC3CCCCN32)cc1 (centres undefined) | 35.7* | -0.8 | -3.0 | -0.5 | x | 2.6
O=C(COC(=O)/C=C/c1ccccc1)Nc1ccc(Cl)cn1 | -0.1 | 2.0 | -3.4 | -0.5 | 0.8 | x
C[C@H](CO)N1C[C@H](C)[C@@H](CN(C)S(=O)(=O)c2ccccc2)Oc2ccc(NC(=O)CCN3CCOCC3)cc2C1=O | -0.8 | -7.3 | 2.5 | 1.7 | x | x
COc1ccc(/C=N/NC(=O)CCN2CCN(c3ccccc3)CC2)c(OC)c1OC | -0.5 | -10.1 | -4.3 | -0.8 | -3.4 | x
CCOC(=O)CC(=O)CSc1ncnc2c1nnn2-c1ccc(OC)cc1 | 61.7* | -5.0 | -1.6 | 1.0 | 3.2 | 79.2*
O=C(CCSc1ccccn1)c1ccccc1 | 51.6* | -6.8 | -9.7 | -3.8 | -0.8 | 23.9*
C=CCN1[C@@H](Cc2ccccc2)COc2cccc(F)c2S1(=O)=O | -2.7 | x | x | -5.6 | x | x
CCCCCOc1ccc(/C=c2\sc3nc(=O)c(-c4ccccc4)nn3c2=O)cc1OC | 2.9 | -18.5 | -6.7 | 2.7 | -0.5 | x
CC(=O)N1CCN(c2nc(-c3ccco3)c3c(c2C#N)CC(C)(C)SC3)CC1 | 46.3* | -2.7 | -2.9 | -0.5 | 5.3 | 4.9
COc1ccccc1-c1cnn2c(NC3CCCC3)cc(C)nc12 | 5.2 | -3.4 | -0.3 | -13.2 | 8.4 | x
CC1(C)Cc2c(c(N3CCOCC3)nc3sc(C(=O)Nc4ccccc4)c(N)c23)CO1 | 27.2* | -4.9 | -7.0 | -14.3 | -1.6 | 23.5*
COc1cccc(C2/C(=C(\O)c3ccc4c(c3)OCCO4)C(=O)C(=O)N2c2nnc(C)s2)c1 (centres undefined) | -3.3 | 2.8 | -3.6 | 3.0 | 3.0 | x
Cc1cc(C)c(NC(=O)/C=C\C(=O)O)c([N+](=O)[O-])c1 | 81.3* | -0.4 | 0.2 | 8.4 | -3.5 | 36.7*
CC(=O)c1cccc(-n2c(CCC(=O)O)ccc2-c2cccs2)c1 | 67.7* | -6.6 | -1.1 | 2.6 | 8.3 | 16.4
C=CCn1c(SCC(=O)NCC2CCCO2)nc2scc(-c3ccco3)c2c1=O (centres undefined) | 25.8* | -21.5 | -1.5 | 11.0 | 5.1 | 5.3
CCc1c(O)nc(SCC(=O)Nc2nc3ccccc3s2)n(-c2ccccc2)c1=O | 38.4* | -7.4 | 5.9 | 5.1 | -3.4 | 42.4*
Cc1cc(C)c(NC(=O)CN2C(=O)NC3(CCc4ccccc43)C2=O)c(Cl)c1 (centres undefined) | -0.6 | 0.6 | -6.0 | 3.2 | x | x
CC(=O)C1=C(O)C(=O)N(CCc2c[nH]c3ccccc23)C1c1ccco1 (centres undefined) | 28.4* | -0.1 | -5.9 | 7.2 | 5.2 | 5.3
Cc1ccc(NC(=S)NCC23C=CC(O2)C2C(=O)N(c4ccc(C)cc4)C(=O)C23)cc1 (centres undefined) | 91.4* | -1.9 | -4.6 | -9.0 | 0.5 | 50.4*
SMILES | PRMT1 inh | E coli Lon inh | PAD4 FP inh | TDP2 absorb | GSTO1 counter | PRMT1 inh conf
CCC(C)NC(=O)C1CCCN(S(=O)(=O)c2ccc3c(c2)CC(C)N3C(C)=O)C1 (centres undefined) | 26.4* | -1.6 | -1.0 | 7.1 | 4.4 | 8.3
CCOc1ccc(NC(C)=O)cc1N | 2.3 | -3.8 | -0.7 | 5.5 | x | x
O=C(NC1CC1)c1cc(=S)[nH]c2ccccc12 | 39.1* | 8.2 | -2.7 | 5.9 | x | 18.9
O=C(Nc1nc(=O)c2ccccc2s1)c1ccc(Cl)cc1 | 32.4* | -1.8 | 1.5 | -2.6 | -4.7 | 0.6
CCc1c(O)nc(SCC(=O)Nc2ccc(Br)cc2)n(-c2ccc(C)cc2)c1=O | 45.4* | -4.2 | -6.8 | 2.9 | -1.9 | 33.1*
CCCc1ccc(-c2cc(NC(=O)Cc3c(C)[nH]c4ccccc34)ccc2Nc2cccnc2)cc1 | -1.8 | x | x | -5.6 | x | x
CC(=O)NS(=O)(=O)c1ccc(NC(=O)/C=C/c2ccc(C)o2)cc1 | 27.4* | -1.7 | 1.6 | 10.4 | -3.3 | 77.2*
O=C(CN1C(=O)S/C(=C\c2cccs2)C1=O)Nc1ccc(O)cc1C(=O)O | 32.2* | -3.8 | 4.9 | -21.7 | 15.4 | 4.3
CCOC(=O)C1=CNS(=O)(=O)NC1CCc1ccccc1 (centres undefined) | 2.6 | -12.7 | -1.1 | 3.8 | x | x
Cc1cc(C(=O)Nc2ccc(Nc3ccccc3)cc2)ccc1[N+](=O)[O-] | 28.1* | -5.5 | -1.1 | 6.7 | 6.7 | 6.1
O=C(Nc1cccc(S(=O)(=O)NC2=NCCCCC2)c1)c1cc(-c2ccccc2)nc2ccccc12 | 1.1 | -11.1 | 2.0 | -4.6 | 1.8 | x
COc1ccc(S(=O)(=O)NC2CC2)cc1-n1cnnn1 | 2.1 | -4.7 | -4.0 | -2.2 | 1.1 | x
Cc1cc(C)cc(NS(=O)(=O)c2cccs2)c1 | -5.4 | 7.1 | 3.3 | -5.4 | 1.9 | x
NC(=O)CC(NSc1ccccc1[N+](=O)[O-])C(=O)O (centres undefined) | 34.5* | -10.0 | 6.9 | -9.8 | 11.4 | 22.7*
COC(=O)C1=C(C)NC(=S)NC1c1ccc(-c2cc(Cl)ccc2Cl)o1 (centres undefined) | 69.8* | -8.1 | -1.3 | 0.8 | -4.6 | 18.9
CCSc1nc(-c2ccco2)ccc1C#N | 31.5* | -6.1 | -2.7 | -14.3 | 2.4 | 18.2
FC(F)(F)c1cc(CNC2CCC23CCC(c2ccccc2)CC3)ccc1Cl (centres undefined) | -1.8 | x | x | 1.4 | x | x
O=C1CSC(=S)N1c1ccc(F)cc1 | x | x | -10.5 | x | -0.2 | x
C1CSC2(N1)C1CC3CC2CC(C1)C31NCCS1 (centres undefined) | 62.6* | 3.1 | -2.0 | 7.5 | 12.5 | 45.4*
COc1ccc2c(c1)CCCN2C(=O)C1CCCN(S(=O)(=O)c2ccc(C(C)(C)C)cc2)C1 (centres undefined) | 4.6 | x | x | -1.7 | x | x
Cc1cc2c(c(C#N)c1C)NC=NC2C (centres undefined) | -2.1 | 0.0 | x | 8.7 | x | x
COc1ccc(N2C(=O)CC(N(C)CCc3ccc(OC)c(OC)c3)C2=O)cc1 (centres undefined) | 47.6* | -1.3 | 2.3 | -5.9 | 3.4 | 2.8
O=C(NC1CCCCN(Cc2cccc(F)c2)C1=O)c1cccc(C(F)(F)F)c1 (centres undefined) | -4.0 | x | x | -1.1 | x | x
O=C1CC2c3cc(Br)ccc3CCN2C(=O)CN1Cc1ccccc1 (centres undefined) | 2.4 | x | x | -5.6 | x | x
Cc1sc2nc(CSCC(=O)NC3(C#N)CCCCC3)[nH]c(=O)c2c1C | 25.1* | -8.4 | -4.8 | -4.8 | x | 5.0
O=S(=O)(c1ccccc1)N(c1ccccc1)S(=O)(=O)c1ccccc1 | -1.6 | -0.8 | x | -11.5 | x | x
Cc1ccc(CSc2ccc(-c3ccco3)nn2)cc1 | 32.5* | -1.4 | -2.1 | -7.5 | -0.3 | 7.1
